Experiment [1] concerns ABLE T cells (LACK-specific TCR-transgenic). Description: Stimulation of ABLE T cells in vitro by peptides. The format is cell-based, mouse. The gist of the method: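 Single-cell suspensions (red cells lysed) from spleen and lymph node of BALB/c ABLE TCR-Cα0 mice supplied both T cells and APC. They were plated at 10^6 cells/well in duplicate in RPMI 1640 with 10% heat-inactivated FCS, glutamine, pyruvate and β2-ME, with test peptides over a concentration range. At 48 h, supernatants went to sandwich ELISA against recombinant standards. Wells were then pulsed with 1 μCi [3H]thymidine and harvested 18 h later.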

For experiment [2] the test system is unchanged. Description: T cell antagonism assay. The format is cell-based, mouse. The following applies: for Inhibitory (antagonist) activity, overall: 0.1–100 μM, proliferation, IL-4 and IFN-γ. In outline:
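T cells: CD4+ cells enriched from BALB/c ABLE TCR-Cα0 spleen and lymph node by antibody/complement depletion (80% Vβ4+). APC: BALB/c TCR-Cα0 spleen cells, prepulsed 2 h at 37°C with 0.2 μM wild-type LACK peptide, washed, irradiated, then 2 h at 37°C with test peptide up to 100 μM (OVA323–336 control). 1.6 × 10^5 T cells/well were added. Cytokines were read by ELISA at 48 h; [3H]thymidine uptake over 48–66 h. Values are % inhibition versus prepulsed APC without added peptide.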

For experiment [3], the system named is L. major LV39. On the set-up: species or system Leishmania major. The following applies: in vivo.
The subject of experiment [4] is popliteal lymph node CD4+ T cells. To be noted: mouse, in vivo.
The subject of experiment [5] is L. major LV39. Further details: species or system Leishmania major. The following applies: in vivo. This is another data set of the same source.
Experiment [6] has as its system Vβ4+ T cells of ABLE TCR-Cα^0 mice. To be noted: mouse, in vivo.
The mark [7] stands for this setting: APC prepulsed with LACK peptide, 48 h ELISA.

Read-outs that look alike come from different tables or passages of the source.

ICFSPSLENPIVVSGSWD [LACK-N164]: the “IL-4 production by ABLE T cells” value in experiment [1] (48 h supernatants, ELISA, detection limit 50 pg/ml) is “neither cytokine was detected”. Moreover, in experiment [1] (48 h supernatants, ELISA, detection limit 1 ng/ml), the “IFN-γ production by ABLE T cells” value is on record as “neither cytokine was detected”. For the same molecule, the “Concentration without proliferation of ABLE T cells (highest tested)” value in experiment [1] (no proliferation even at concentrations up to 4 μM, [3H]thymidine) is over 4 µM. The “Inhibitory (antagonist) activity, overall” value in experiment [2] is recorded as “preferentially inhibited IL-4 production by ABLE T cells”. Besides, in experiment [2] (setting [7]), the “Inhibition of IFN-γ production” value is listed as “inhibited consistently less” and the “Inhibition of IL-4 production” value is on record as “inhibited comparably to the LACK-K164 peptide”. Moreover, the Protection result in experiment [3] was “Subgroups of resistant and susceptible mice occurred”.
On to “ISQAVHAAHAEINE [OVA323–336, reference compound]”, for which the “Inhibitory (antagonist) activity, overall” value in experiment [2] is reported as “no inhibitory activity”.

B1: OVA: chicken egg OVA control protein (protein, UniProt P01012 2-386, looked up)
Ovalbumin: GSIGAASMEFCFDVFKELKVHHANENIFYCPIAIMSALAMVYLGAKDSTRTQINKVVRFDKLPGFGDSIEAQCGTSVNVHSSLRDILNQITKPNDVYSFSLASRLYAEERYPILPEYLQCVKELYRGGLEPINFQTAADQARELINSWVESQTNGIIRNVLQPSSVDSQTAMVLVNAIVFKGLWEKAFKDEDTQAMPFRVTEQESKPVQMMYQIGLFRVASMASEKMKILELPFASGTMSMLVLLPDEVSGLEQLESIINFEKLTEWTSSNVMEERKIKVYLPRMKMEEKYNLTSVLMAMGITDVFSSSANLSGISSAESLKISQAVHAAHAEINEAGREVVGSAEAGVDAASVSEEFRADHPFLFCIKHIATNAVLFFGRCVSP
For B1, in experiment [4], the “Proliferation induced by LACK epitopes” value is given as “No proliferation was induced”. The Protection result in experiment [5] is “in contrast to the LACK deletion mutant or OVA controls”. The “Total number of transgenic T cells in draining lymph nodes” value in experiment [6] was 2.9 × 10^5.

These data come from publication PMC2193001 (The Journal of Experimental Medicine, 1999).
